In ChEMBL document CHEMBL3877243, “Synthesis and biological evaluation of novel pentacyclic triterpene α-cyclodextrin conjugates as HCV entry inhibitors” (Eur J Med Chem, 2016):
pIC50: −log10 of the molar value. ≈ marks a conversion by molar mass, not a printed value. Calls of active or inactive are those of the source. No cut-off for these calls is given here.

Key:
[1] = test system: Hepatitis C virus; assay: Antiviral activity against HCV pseudoparticle harboring HCV envelope protein E1 and E2 and HIV proviral DNA assessed as inhibition of pseudoparticle entry into human Huh7 cells at 5 uM measured after 3 days by luciferase reporter gene assay relative to control; type: functional, Hepacivirus hominis; conditions: Huh-7, 72 h
Procedure, shortened: (§1)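 Huh-7 cells (5 × 10³/well) seeded 24 h, then infected with HCVpp or VSVGpp (HIV pNL4-3 luciferase backbone with HCV E1E2 or VSV G, made in 293T cells) with compound in 1% DMSO at 37 °C. Luciferase read 3 days post-infection. % inhibition = 100 − background-subtracted signal as % of DMSO wells. Duplicates, ≥3 repeats.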

[2] = test system: Vesicular stomatitis virus; assay: Antiviral activity against VSV pseudoparticle harboring VSV G protein and HIV proviral DNA assessed as inhibition of pseudoparticle entry into human Huh7 cells measured after 3 days by luciferase reporter gene assay; type: functional, cell-based; conditions: Huh-7; procedure, shortened: as §1
[3] = test system: Hepatitis C virus; assay: (§2) Antiviral activity against HCV pseudoparticle harboring HCV envelope protein E1, E2 and HIV proviral DNA infected in HuH7 cells assessed as reduction in viral infection at 10 uM incubated with virus and compound for 3 hrs by luciferase reporter gene assay; type: functional, Hepacivirus hominis; conditions: Huh-7, 3 h
Procedure, shortened: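 Pre-binding format: Huh-7 cells incubated with compound plus HCVpp at 4 °C for 3 h to allow virus binding. Readout is a luciferase pseudovirus-entry signal, normalised to 0.5% DMSO (final). An anti-CD81 antibody served as positive control.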

[4] = Cytotoxicity against MDCK cells measured after 48 hrs by alamar blue assay; type: toxicity, cell-based, Canis lupus familiaris; conditions: dog
Procedure, shortened: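 MDCK cells were seeded at 1 × 10⁴ per well and allowed to adhere for 16 h at 37 °C in 5% CO₂. Compounds were added at 0.1, 1, 10 and 100, in triplicate, against 1% DMSO controls, for 48 h. AlamarBlue was then added for 2 h and fluorescence read (ex 530, em 590 nm). Percent viability gave CC50.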

[5] = test system: Hepatitis C virus; assay: Antiviral activity against HCV pseudoparticle harboring HCV envelope protein E1 and E2 and HIV proviral DNA assessed as inhibition of pseudoparticle entry into human Huh7 cells measured after 3 days by luciferase reporter gene assay; type: functional, cell-based, Hepacivirus hominis; conditions: Huh-7, 72 h
Procedure, shortened: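 Huh-7 cells infected with HCVpp with compound at six concentrations spanning the nanomolar range upward, 37 °C. Luciferase read 3 days post-infection, normalised to DMSO-only wells minus uninfected background. Each concentration in triplicate. IC50 is the mean of at least three independent determinations.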

[6] = test system: Hepatitis C virus; assay: as §2, with “preincubated cells” for “incubated”, “test” for “virus and”, “3 hrs followed by viral infection measured after 72” for “3”; type: functional, Hepacivirus hominis; conditions: Huh-7
Procedure, shortened: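 Pre-treatment format: Huh-7 cells incubated 3 h at 37 °C with compound in DMEM/10% FBS, then washed to remove unbound compound. Cells were then infected with HCVpp at 37 °C for 72 h. Luciferase readout, normalised to 0.5% DMSO (final).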

[7] = test system: Hepatitis C virus; assay: as §2, with “preincubated viral particle” for “incubated”, “cells” for “virus and compound”, “3 hrs followed by test compound addition measured after 72” for “3”; type: functional, Hepacivirus hominis; conditions: Huh-7
Procedure, shortened: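 Post-binding format: Huh-7 cells incubated with HCVpp at 4 °C for 3 h, then washed thoroughly to remove unbound virus. Cells were then exposed to compound at 37 °C for 72 h. Luciferase readout, normalised to 0.5% DMSO (final).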

[8] = test system: Hepatitis C virus; assay: Antiviral activity against HCV pseudoparticle harboring HCV envelope protein E1, E2 and HIV proviral DNA infected in HuH7 cells assessed as reduction in viral infection at 10 uM pretreated with virus for 6 hrs followed by compound addition measured after 72 hrs by luciferase reporter gene assay; type: functional, Hepacivirus hominis; conditions: Huh-7
Procedure, shortened: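 Post-entry format: Huh-7 cells incubated with HCVpp at 37 °C for 6 h to allow entry but not reverse transcription, then washed. Compound added at 37 °C for a further 72 h. Luciferase readout, normalised to 0.5% DMSO (final).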

[9] = Selectivity index, ratio of CC50 for MDCK cells to IC50 for HCV pseudoparticle expressing envelope protein E1 and E2 to; type: functional
Procedure, shortened: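 SI = MDCK CC50 / HCVpp IC50. The IC50 came from HIV pNL4-3 luciferase pseudoparticles carrying HCV E1E2, made in 293T cells. Huh-7 cells (5 × 10³ per well, seeded 24 h earlier) were infected with compound present at 37 °C, and luciferase was read 3 days later. Inhibition was normalised to DMSO wells minus uninfected background. IC50 values are means of at least three independent determinations.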

[10] = Aqueous solubility of the compound at room temperature measured per 100 ml of solution; type: physicochemical; conditions: buffer
[11] = Aqueous solubility of the compound by HPLC method; type: physicochemical; conditions: buffer
[12] = Aqueous solubility of the compound at 100 ug/ml incubated for 1 hr; type: physicochemical; conditions: buffer

With C=C(C)[C@@H]1CC[C@]2(C(=O)NCc3cn(C[C@H]4O[C@@H]5O[C@H]6[C@H](O)[C@@H](O)[C@@H](O[C@H]7[C@H](O)[C@@H](O)[C@@H](O[C@H]8[C@H](O)[C@@H](O)[C@@H](O[C@H]9[C@H](O)[C@@H](O)[C@@H](O[C@H]%10[C@H](O)[C@@H](O)[C@@H](O[C@H]4[C@H](O)[C@H]5O)O[C@@H]%10CO)O[C@@H]9CO)O[C@@H]8CO)O[C@@H]7CO)O[C@@H]6CO)nn3)CC[C@]3(C)[C@H](CC[C@@H]4[C@@]5(C)CC[C@H](O)C(C)(C)[C@@H]5CC[C@]43C)[C@@H]12 as the compound, how does the inhibition at 5 µM [1] read?
Its inhibition at 5 µM is 60%.

What about the inhibition [2] of the same compound?
The inhibition was “Active”.

With CC1(C)CC[C@]2(C(=O)NCc3cn(C[C@H]4O[C@@H]5O[C@H]6[C@H](O)[C@@H](O)[C@@H](O[C@H]7[C@H](O)[C@@H](O)[C@@H](O[C@H]8[C@H](O)[C@@H](O)[C@@H](O[C@H]9[C@H](O)[C@@H](O)[C@@H](O[C@H]%10[C@H](O)[C@@H](O)[C@@H](O[C@H]4[C@H](O)[C@H]5O)O[C@@H]%10CO)O[C@@H]9CO)O[C@@H]8CO)O[C@@H]7CO)O[C@@H]6CO)nn3)[C@H](O)C[C@]3(C)C(=CC[C@@H]4[C@@]5(C)CC[C@H](O)C(C)(C)[C@@H]5CC[C@]43C)[C@H]2C1 as the compound, how does the inhibition at 5 µM [1] read?
The inhibition at 5 µM was 95%.

What about the inhibition at 10 µM [3] of the same compound?
The inhibition at 10 µM was 10 to 30%.

And the CC50 at 48 h [4]?
Its CC50 at 48 h is greater than 100 µM.

What about the pIC50 [5] of the same compound?
Its pIC50 is 6.60.

What about the inhibition at 10 µM [6] of the same compound?
Its inhibition at 10 µM is 10 to 30%.

And the inhibition at 10 µM [7]?
Its inhibition at 10 µM is greater than 90%.

What about the inhibition at 10 µM [8] of the same compound?
The inhibition at 10 µM was 10 to 30%.

What about the “Ratio CC50/IC50” value [9] of the same compound?
The value was greater than 400.

Which solubility [10] does the source give for OC[C@H]1O[C@@H]2O[C@H]3[C@H](O)[C@@H](O)[C@@H](O[C@H]4[C@H](O)[C@@H](O)[C@@H](O[C@H]5[C@H](O)[C@@H](O)[C@@H](O[C@H]6[C@H](O)[C@@H](O)[C@@H](O[C@H]7[C@H](O)[C@@H](O)[C@@H](O[C@H]1[C@H](O)[C@H]2O)O[C@@H]7CO)O[C@@H]6CO)O[C@@H]5CO)O[C@@H]4CO)O[C@@H]3CO [ALFADEX] here?
Its solubility is 14.5 g.

For CC(=O)OC[C@H]1O[C@@H]2O[C@H]3[C@H](OC(C)=O)[C@@H](OC(C)=O)[C@@H](O[C@H]4[C@H](OC(C)=O)[C@@H](OC(C)=O)[C@@H](O[C@H]5[C@H](OC(C)=O)[C@@H](OC(C)=O)[C@@H](O[C@H]6[C@H](OC(C)=O)[C@@H](OC(C)=O)[C@@H](O[C@H]7[C@H](OC(C)=O)[C@@H](OC(C)=O)[C@@H](O[C@H]1[C@H](OC(C)=O)[C@H]2OC(C)=O)O[C@@H]7COC(C)=O)O[C@@H]6COC(C)=O)O[C@@H]5Cn1cc(CNC(=O)[C@]25CCC(C)(C)C[C@@H]2C2=CC[C@@H]6[C@@]7(C)CC[C@H](O)C(C)(C)[C@@H]7CC[C@@]6(C)[C@]2(C)C[C@H]5O)nn1)O[C@@H]4COC(C)=O)O[C@@H]3COC(C)=O, which inhibition at 5 µM [1] is on record?
Its inhibition at 5 µM is 80%.

What about the inhibition at 10 µM [3] of the same compound?
The inhibition at 10 µM was 10 to 30%.

And the CC50 at 48 h [4]?
Its CC50 at 48 h is greater than 100 µM.

And the pIC50 [5]?
The pIC50 was 5.93.

And the inhibition at 10 µM [6]?
Its inhibition at 10 µM is 10 to 30%.

And the inhibition at 10 µM [7]?
Its inhibition at 10 µM is greater than 90%.

And the inhibition at 10 µM [8]?
Its inhibition at 10 µM is 10 to 30%.

What about the “Ratio CC50/IC50” value [9] of the same compound?
Its value is greater than 85.

Which results are given for CC1(C)CC[C@]2(C(=O)O)[C@H](O)C[C@]3(C)C(=CC[C@@H]4[C@@]5(C)CC[C@H](O)C(C)(C)[C@@H]5CC[C@]43C)[C@@H]2C1?
CC50 at 48 h [4]: 15.4 µM; Ratio CC50/IC50 [9]: 11

What does the source list for C=C(C)[C@@H]1CC[C@]2(C(=O)NCc3cn(C[C@H]4O[C@@H]5O[C@H]6[C@H](OC(C)=O)[C@@H](OC(C)=O)[C@@H](O[C@H]7[C@H](OC(C)=O)[C@@H](OC(C)=O)[C@@H](O[C@H]8[C@H](OC(C)=O)[C@@H](OC(C)=O)[C@@H](O[C@H]9[C@H](OC(C)=O)[C@@H](OC(C)=O)[C@@H](O[C@H]%10[C@H](OC(C)=O)[C@@H](OC(C)=O)[C@@H](O[C@H]4[C@H](OC(C)=O)[C@H]5OC(C)=O)O[C@@H]%10COC(C)=O)O[C@@H]9COC(C)=O)O[C@@H]8COC(C)=O)O[C@@H]7COC(C)=O)O[C@@H]6COC(C)=O)nn3)CC[C@]3(C)[C@H](CC[C@@H]4[C@@]5(C)CC[C@H](O)C(C)(C)[C@@H]5CC[C@]43C)[C@@H]12?
inhibition at 5 µM [1]: 60%; inhibition [2]: Active

For CC1(C)CC[C@]2(C(=O)O)CC[C@]3(C)C(=CC[C@@H]4[C@@]5(C)CC[C@H](O)C(C)(C)[C@@H]5CC[C@]43C)[C@@H]2C1 [OLEANOLIC_ACID], which solubility [11] is on record?
Its solubility is 0.05 µg/mL (≈ 0.109 µM).

Which solubility at 1 h [12] does the source give for C=C(C)[C@@H]1CC[C@]2(C(=O)O)CC[C@]3(C)[C@H](CC[C@@H]4[C@@]5(C)CC[C@H](O)C(C)(C)[C@@H]5CC[C@]43C)[C@@H]12 [BETULINIC ACID] here?
Its solubility at 1 h is 0.02 µg/mL (≈ 0.0438 µM).
